Arbovirus anti: antivirals against arbovirus infection, primary screen, cell-based, full library, 10K replicate subset | 0.37% of 200,000 active | AID 1251, 2008 | arbovirus infection cell-based antiviral screen | inhibition, % at 10 µM; in the data active = inhibition above about 30%
Efa HMGR inh: inhibitors of E. faecalis class II HMGR, primary screen, biochemical, Enterococcus faecalis. 0.41% of 190,000 active. purified E. faecalis HMGR, NADPH absorbance 340 nm kinetic. HMG-CoA reductase (Enterococcus faecalis, mvaE). inhibition, % at 10 µM;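 active = inhibition above a set limit, the median over all tested compounds plus 3 SD, cut at about 9.5% in these data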;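 note: enzyme runs in reverse so mevalonate oxidation gives rising NADPH absorbance; 0% = complete reaction with DMSO and 100% = background rate lacking mevalonate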
Rad51 HR inh: human RAD51 strand exchange inhibitors, primary screen, biochemical, fluorescence | DNA repair protein RAD51 homolog 1 (Homo sapiens), Q06609 | hRad51 DNA strand exchange, fluorescence dequenching | inhibition, % at 10 µM | 0.085% of 200,000 active;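 active = inhibition above 40% at the single screening dose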;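 note: 0% = DMSO control wells and 100% = blanks with heterologous ssDNA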
Target sequence (Q06609 whole entry, looked up): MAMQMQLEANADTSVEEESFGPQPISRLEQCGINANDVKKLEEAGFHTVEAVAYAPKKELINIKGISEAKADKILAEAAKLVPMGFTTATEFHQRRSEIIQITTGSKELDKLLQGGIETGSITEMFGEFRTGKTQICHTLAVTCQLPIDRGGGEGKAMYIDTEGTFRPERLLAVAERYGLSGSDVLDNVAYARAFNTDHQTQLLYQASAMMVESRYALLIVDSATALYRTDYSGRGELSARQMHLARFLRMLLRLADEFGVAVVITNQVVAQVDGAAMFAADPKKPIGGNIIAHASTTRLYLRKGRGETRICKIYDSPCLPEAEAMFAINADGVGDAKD
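Material: Human Rad51 nucleoprotein filaments preassembled on unlabelled ssDNA | Also added: Labelled 47-mer dsDNA for strand exchange | Dosing: Single dose, 10 µM final compound | Schedule: 30-min compound preincubation and 15-min exchange, both room temperature | Technique: Fluorescence dequenching at 485/520 nm | Measure: Percent inhibition relative to plate controls and blanks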
Yeast growth inh: growth inhibitors of yeast BB579 in restrictive medium, primary screen, yeast lifespan-shortening project, S. cerevisiae. OD615, 48 h. inhibition, % at 10 µM. 0.51% of 140,000 active. AID 804, 2007;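 active = inhibition above a set limit, 3 SD over the mean compound inhibition, cut at about 44% in these data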
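Detection: OD615 turbidity measurement; Material: Saccharomyces cerevisiae DeaD strain BB579, replicative lifespan model yeast; Timing: 48 h exposure, 30 °C; Doses: single 10 µM dose; Medium: CSMM-D restrictive synthetic medium containing dextrose (glucose); Controls: amphotericin B at 10 µg/mL as positive control.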
Measles CPE: compounds protecting cells from measles virus cytopathic effect, primary screen, measles RdRp inhibitor project, single point, MLSMR library, absorbance; Measles virus-infected cells, CPE protection; protection (pct of control), % at 4 µM; 1.5% of 140,000 active; in the data active = protection mostly above about 24%, no sharp cut-off; inactive = mostly below about 26%
Yeast lifespan up: compounds extending yeast replicative lifespan, primary screen, S. cerevisiae, OD615 | S. cerevisiae growth with nicotinamide; deaD strain in restrictive glucose medium | inhibition of the nicotinamide effect, % at 10 µM | 0.68% of 130,000 active;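 active = inhibition above a set limit, placed 3 SD over the median of all compounds, cut at about 26% in these data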;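 note: 0% = nicotinamide-treated wells and 100% = cells grown without nicotinamide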
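assay system = DeaD-strain S. cerevisiae | buffer or medium = restrictive glucose medium | reagent = 1.5 mM nicotinamide | compound = 10 µM single point, 0.25% DMSO | incubation = 48 h compound exposure at 30 °C, humidified | signal = OD615 measurement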
The depositor's hits bear a star; . = not tested or not shown. In the library only some 2.4% were active in any assay of this set; here they are far more common.

SMILES	Arbovirus anti	Efa HMGR inh	Rad51 HR inh	Yeast growth inh	Measles CPE	Yeast lifespan up
Cc1ccc(N(CC(O)COCc2ccco2)S(=O)(=O)c2ccc(C)cc2)cc1 (configuration not stated)	-2.5	-11.2	6.2	-7.8	46.4*	-17.4
CC(C)c1ccc(C(=O)NNC(=O)C2CC=CCC2C(=O)O)cc1 (configuration not stated)	7.2	-3.5	17.6	-8.8	28.7*	0.4
CC(C)CNC(=S)NC1CC2CCCC(C1)N2Cc1ccco1 (configuration not stated)	10.0	3.6	-0.7	-49.8	3.5	-21.5
C=CCn1c(SCC(=O)NCc2ccc3c(c2)OCO3)nc2scc(-c3ccccc3)c2c1=O	0.2	-3.3	-15.7	-21.4	8.9	-12.5
Cc1ccc(-c2nc(-c3ccccn3)sc2CC(=O)O)cc1	.	.	46.9*	.	.	.
CCOc1ccc(N=Nc2c(=O)[nH]n3c(=O)c4c([nH]c23)CCCC4)cc1	59.6*	-2.5	2.6	-42.6	2.4	8.9
CC1(C)C([N+](=O)[O-])C(c2ccc(Cl)cc2)NC(c2ccc(Cl)cc2)C1[N+](=O)[O-] (configuration not stated)	5.8	-6.2	4.4	-16.7	6.6	-1.9
Cc1ccc(-n2cnc3sc(C)c(C)c3c2=O)cc1	-7.2	13.3*	16.5	.	.	.
COc1ccc(/C=C2\SC(=N)N(c3nccs3)C2=O)cc1OC	-42.4	-7.3	-1.2	-28.4	5.0	37.5*
C=CCc1cc(OC)ccc1OCCOCCC(C(=O)OCC)C(=O)OCC	-2.5	0.5	0.0	-1.9	21.2*	-2.1
O=C(c1cc(-c2cccs2)on1)N1CCc2ccccc2C1	-4.0	-2.0	-7.3	-31.3	7.0	-6.2
Cc1csc(-c2cnn(-c3ccccc3)c2NC(=O)c2cccc(C(F)(F)F)c2)n1	-2.0	0.1	-0.7	-18.4	21.6*	-20.8
CC1(C)CC2(CCO1)C(Nc1ccccc1)=NC(=S)N2CC(N)=O (configuration not stated)	.	.	12.4	.	.	.
COC(=O)c1ccc(COC(=O)c2ccc(CO)cc2)o1	4.1	-4.3	-5.0	-19.3	10.5	-5.6
CN(C)CC(C)(C)CNS(=O)(=O)c1cccc2nsnc12	-1.8	0.8	.	-28.2	1.1	5.0
COc1ccc(O[C@H]2C=C[C@@H](c3ccccc3)O[C@@H]2CO/N=C(\C)CCN2CCCCc3nc(C)c(C)cc32)cc1	-8.9	-2.8	.	-20.4	23.3*	16.4
Fc1ccccc1N1CCN(c2ncnc3[nH]ncc23)CC1	43.0*	1.4	.	-25.5	2.6	-11.0
OC(COC(c1ccc(Cl)cc1)c1ccc(Cl)cc1)CN1CCN(c2ccccn2)CC1 (configuration not stated)	-39.4	-4.0	0.2	-27.9	11.6	5.5
COC(=O)c1cc(Br)c(=O)n(Cc2ccco2)c1	1.0	-8.5	13.2	-11.7	37.1*	-12.4
CC(C)N1CCN(Cc2ccc(C#CCCO)cc2)CC1CCO (configuration not stated)	-2.6	3.7	0.2	.	.	.
COc1cccc(C2=CC(c3ccccc3)n3ncnc3N2)c1 (configuration not stated)	13.2	-0.2	-3.3	-33.2	18.5	-19.9
COc1ccccc1-n1c(SCC(=O)NC2CCCCC2)nc2c(c1=O)SCC2	3.9	3.0	-12.0	-27.5	54.4*	-3.3
COC(=O)COc1ccc(S(=O)(=O)NCCC2=CCCCC2)cc1C	-2.3	-2.3	45.2*	-34.2	11.0	-1.5
CC(O)C(=O)N/N=C/c1ccccc1C(=O)O (configuration not stated)	-4.2	13.4*	0.8	.	.	.
O=C(COC(=O)c1ccccc1)NCc1ccco1	1.3	1.7	-3.3	-6.9	25.9*	-12.2
SMILES	Arbovirus anti	Efa HMGR inh	Rad51 HR inh	Yeast growth inh	Measles CPE	Yeast lifespan up
COc1ccc(CNCc2cn(-c3cccc(F)c3)nc2-c2ccc(C)o2)cc1	-28.9	-3.8	-18.3	.	.	.
CC(C)N=c1scc(-c2ccco2)n1/N=C/c1ccc(O)c(O)c1	-29.7	-1.9	1.0	92.0*	5.5	-30.5
CCCC(=O)NC(=S)Nc1ccc(Cl)cn1	4.1	28.6*	7.1	4.0	7.7	-15.8
CCCCCC(=O)N1CCN(CCN=CC2=C(O)CC(c3ccc(OC)c(OC)c3)CC2=O)CC1 (configuration not stated)	15.1	-2.2	4.1	-24.2	10.6	165.5*
CC(C1CC1)N(Cc1ccccc1)C(=S)Nc1ccccc1Cl (configuration not stated)	14.4	-0.4	8.0	.	.	.
C=C(C)Cn1cnc2c(oc3nc4c(cc32)CCCC4)c1=O	.	.	11.3	.	.	.
COCC(=O)Nc1c(C(=O)Nc2cccc(OC)c2)oc2ccccc12	-0.6	-0.8	-3.1	2.7	7.7	-25.4
COc1ccc(C(CNC(=O)c2ccccc2C)N2CCCC2)cc1 (configuration not stated)	2.7	-8.1	-5.8	6.4	6.8	-8.0
CCCN1C2=NCCN2c2ccccc21	0.4	-1.6	0.3	-6.7	45.5*	-8.1
CCc1ccc(C2NC(=S)NC3=C2C(=O)N(c2ccccc2OC)C(c2ccc(CC)cc2)N3)cc1 (configuration not stated)	-31.1	-5.1	-4.1	52.6*	14.4	-18.3
CCCn1c(-c2cccs2)nc2c1c(=O)[nH]c(=O)n2Cc1ccccc1	-7.2	0.2	5.0	.	.	.
CCc1sc(NC(=O)COC)nc1-c1ccccc1	4.5	-4.0	5.2	-12.8	28.2*	-8.9
Cc1cc(NC(=O)CN2C(=O)S/C(=C\c3ccccc3)C2=O)no1	-7.0	-1.9	-0.3	-5.1	30.7*	-0.9
COc1ccc(N(CC(O)Cn2cnc3ccccc32)S(=O)(=O)c2ccc(C)cc2)cc1 (configuration not stated)	-9.7	0.0	.	-25.2	2.0	4.9
O=Cc1ccc(-c2ccc(F)cc2)o1	0.8	-3.1	2.8	.	.	.
O=C(O)/C(=C\c1ccc(Cl)cc1)c1ccc(F)cc1	6.4	-2.5	-39.0	.	.	.
C/C(=N\NC(=O)CSc1nc(C)cc(C)n1)c1cccc([N+](=O)[O-])c1	-7.3	-0.6	-2.5	-53.2	10.9	1.9
CCc1sc(NC(C)=O)nc1-c1ccccc1	0.3	-2.9	7.3	.	.	.
Cc1nn(Cc2ccccc2)c(Cl)c1C(=O)NCc1ccco1	-5.5	-5.0	-4.3	.	.	.
COC(=O)COc1ccc(S(=O)(=O)N2CCN(c3ccccc3F)CC2)cc1C	-2.3	0.5	0.6	-27.0	27.0*	-2.4

Source: PubChem BioAssay
